In brackets after ≈: the same amount, converted by molar mass.
How the values were obtained:
Format in all cases: functional
[1] = test system: Pectobacterium atrosepticum; test: Antimicrobial activity against Erwinia carotovora subsp. atroseptica DSM 30184 after 24 hrs by broth microdilution method; conditions: DSM 30184, 24 h
Method in brief: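 CLSI broth microdilution in nutrient broth with an inoculum of 5 x 10^4 CFU/well. MIC was read after 24 h at 28°C under aerobic growth.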

[2] = test system: Escherichia coli; test: Antimicrobial activity against Escherichia coli DH5alpha harboring plasmid pLBII carrying beta-lactamase CAR-1 gene after 24 hrs by broth microdilution method
Method in brief: (§1)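 MIC by CLSI broth microdilution in Mueller-Hinton broth at 37°C. Inoculum was 5 x 10^4 CFU/well, and growth was aerobic.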

[3] = test system: Escherichia coli; test: Antimicrobial activity against Escherichia coli DH5alpha harboring plasmid BC-SK after 24 hrs by broth microdilution method; method in brief: as §1

Row | Structure (SMILES) | MIC [1] [µg/mL] | MIC [2] [µg/mL] | MIC [3] [µg/mL]
1 | CO/N=C(\C(=O)N[C@@H]1C(=O)N2C(C(=O)[O-])=C(C[N+]3(C)CCCC3)CS[C@H]12)c1csc(N)n1 | 2 (≈ 4.16 µM) | – | –
2 | CC1(C)S[C@@H]2[C@H](NC(=O)[C@H](N)c3ccccc3)C(=O)N2[C@H]1C(=O)O [AMPICILLIN] | 0.25 (≈ 0.715 µM) | 4 (≈ 11.4 µM) | 1 (≈ 2.86 µM)
3 | C[C@H]1[C@H](NC(=O)/C(=N\OC(C)(C)C(=O)O)c2csc(N)n2)C(=O)N1S(=O)(=O)O [AZTREONAM] | 16 (≈ 36.7 µM) | 0.25 (≈ 0.574 µM) | –
4 | CO/N=C(\C(=O)N[C@@H]1C(=O)N2C(C(=O)O)=C(COC(C)=O)CS[C@H]12)c1csc(N)n1 [CEFOTAXIME] | 1 (≈ 2.2 µM) | 16 (≈ 35.1 µM) | 0.06 (≈ 0.132 µM)
5 | CO[C@@]1(NC(=O)Cc2cccs2)C(=O)N2C(C(=O)O)=C(COC(N)=O)CS[C@@H]21 [CEFOXITIN] | 8 (≈ 18.7 µM) | 8 (≈ 18.7 µM) | 4 (≈ 9.36 µM)
6 | CC(C)(O/N=C(\C(=O)N[C@@H]1C(=O)N2C(C(=O)[O-])=C(C[n+]3ccccc3)CS[C@H]12)c1csc(N)n1)C(=O)O [CEFTAZIDIME] | 16 (≈ 29.3 µM) | 1 (≈ 1.83 µM) | 0.5 (≈ 0.915 µM)
7 | CO/N=C(\C(=O)N[C@@H]1C(=O)N2C(C(=O)O)=C(COC(N)=O)CS[C@H]12)c1ccco1 [CEFUROXIME] | 0.5 (≈ 1.18 µM) | 256 (≈ 603 µM) | 4 (≈ 9.43 µM)
8 | CC(=O)OCC1=C(C(=O)O)N2C(=O)[C@@H](NC(=O)Cc3cccs3)[C@H]2SC1 [CEPHALOTHIN] | 1 (≈ 2.52 µM) | 64 (≈ 161 µM) | 16 (≈ 40.4 µM)
9 | C[C@@H](O)[C@H]1C(=O)N2C(C(=O)O)=C(SCCNC=N)C[C@H]12 [IMIPENEM ANHYDROUS] | 0.12 (≈ 0.401 µM) | – | –
10 | C[C@@H](O)[C@H]1C(=O)N2C(C(=O)O)=C(S[C@@H]3CN[C@H](C(=O)N(C)C)C3)[C@H](C)[C@H]12 [MEROPENEM] | 0.25 (≈ 0.652 µM) | 0.06 (≈ 0.156 µM) | 0.03 (≈ 0.0782 µM)
11 | CCN1CCN(C(=O)N[C@@H](C(=O)N[C@@H]2C(=O)N3[C@@H]2SC(C)(C)[C@@H]3C(=O)O)c2ccccc2)C(=O)C1=O [PIPERACILLIN] | 64 (≈ 124 µM) | 2 (≈ 3.86 µM) | 1 (≈ 1.93 µM)
12 | CO[C@@]1(NC(=O)C(C(=O)O)c2ccsc2)C(=O)N2[C@@H](C(=O)O)C(C)(C)S[C@@H]21 (some centres undefined) [TEMOCILLIN] | 64 (≈ 154 µM) | 16 (≈ 38.6 µM) | 16 (≈ 38.6 µM)
13 | CC1(C)S[C@@H]2[C@H](NC(=O)[C@H](C(=O)O)c3ccsc3)C(=O)N2[C@H]1C(=O)O [TICARCILLIN] | 4 (≈ 10.4 µM) | 8 (≈ 20.8 µM) | 4 (≈ 10.4 µM)

Reference: ChEMBL document CHEMBL1275443, “Functional diversity among metallo-beta-lactamases: characterization of the CAR-1 enzyme of Erwinia carotovora” (2008)
